The source of these data is ChEMBL document CHEMBL4118021, “Studies of TAK1-centered polypharmacology with novel covalent TAK1 inhibitors” (Bioorg Med Chem, 2017).

Calls of active or inactive are those of the source. No cut-off for these calls is given here.

Assay [1] relates to NCI-H23. In words: Antiproliferative activity against human NCI-H23 cells harboring KRAS G12C mutant after 72 hrs by CellTiter-Glo assay. The format is functional, cell-based. In short, it runs like this: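 NCI-H23 or NCI-H358 cells seeded at 2000 cells/well and grown 48 h before drug. Varying doses were added and cells incubated 72 h. Viability was read as CellTiter-Glo luminescence, and growth-inhibition IC50 was calculated from dose-response curves.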

The target of assay [2] is T1, Mitogen-activated protein kinase kinase kinase 7 (Homo sapiens, UniProt O43318).
T1 sequence (O43318 whole entry): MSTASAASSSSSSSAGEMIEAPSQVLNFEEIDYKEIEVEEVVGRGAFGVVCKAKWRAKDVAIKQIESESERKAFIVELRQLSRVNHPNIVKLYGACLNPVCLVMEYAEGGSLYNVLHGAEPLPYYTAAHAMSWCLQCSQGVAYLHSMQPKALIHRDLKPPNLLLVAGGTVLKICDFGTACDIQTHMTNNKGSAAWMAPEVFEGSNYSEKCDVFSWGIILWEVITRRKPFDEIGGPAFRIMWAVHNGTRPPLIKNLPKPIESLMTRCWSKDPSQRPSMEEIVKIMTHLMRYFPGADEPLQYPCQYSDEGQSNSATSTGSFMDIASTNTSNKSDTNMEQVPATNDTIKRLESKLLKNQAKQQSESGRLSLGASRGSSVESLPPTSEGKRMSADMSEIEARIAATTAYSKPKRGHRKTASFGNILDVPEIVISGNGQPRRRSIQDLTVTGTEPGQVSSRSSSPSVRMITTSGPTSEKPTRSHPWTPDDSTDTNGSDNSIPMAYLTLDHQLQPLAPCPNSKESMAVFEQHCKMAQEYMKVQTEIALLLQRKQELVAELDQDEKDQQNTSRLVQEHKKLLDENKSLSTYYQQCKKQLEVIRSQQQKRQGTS
In words: Inhibition of TAK1 (unknown origin) by LanthaScreen assay.

The target in assay [3] is Cyclin-dependent kinase 16 (Homo sapiens) (UniProt Q00536). In words: Inhibition of PCTAIRE1 in human SKCO1 cells at 1 uM after 4 hrs using biotin labeled SKLTDNLVALKEIR probe by mass-spectrometric analysis relative to control. Type of assay: cell-based. An outline of the steps: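 Live SK-CO-1 cells exposed to compound at 1 μM or DMSO for 4 h (KiNativ). Lysates then labeled with lysine-reactive ATP/ADP-biotin probe, and probe-labeled kinase peptides quantified by mass spectrometry. Percent inhibition of probe-dependent recovery calculated relative to DMSO-treated cells.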
Chain of Cyclin-dependent kinase 16 (Homo sapiens) (Q00536 whole entry): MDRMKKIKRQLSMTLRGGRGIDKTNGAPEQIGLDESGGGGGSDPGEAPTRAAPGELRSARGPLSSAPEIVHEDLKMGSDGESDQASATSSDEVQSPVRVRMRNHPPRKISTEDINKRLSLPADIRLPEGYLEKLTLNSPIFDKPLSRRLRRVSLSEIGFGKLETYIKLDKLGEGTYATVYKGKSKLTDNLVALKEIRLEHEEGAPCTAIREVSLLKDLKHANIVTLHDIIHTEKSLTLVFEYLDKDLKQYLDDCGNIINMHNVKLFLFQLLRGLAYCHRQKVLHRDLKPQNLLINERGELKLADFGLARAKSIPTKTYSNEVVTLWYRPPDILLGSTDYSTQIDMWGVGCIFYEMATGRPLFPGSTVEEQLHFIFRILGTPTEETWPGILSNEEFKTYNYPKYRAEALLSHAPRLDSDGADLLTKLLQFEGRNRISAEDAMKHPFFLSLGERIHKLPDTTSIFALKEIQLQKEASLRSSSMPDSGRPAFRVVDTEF

Assay [4] deals with Mitogen-activated protein kinase kinase kinase 5 (Homo sapiens) (UniProt Q99683). In words: Inhibition of MAP3K5 in human SKCO1 cells at 1 uM after 4 hrs using biotin labeled DIKGDNVLINTYSGVLK probe by mass-spectrometric analysis relative to control. The format is cell-based.
Chain of Mitogen-activated protein kinase kinase kinase 5 (Homo sapiens) (Q99683 whole entry): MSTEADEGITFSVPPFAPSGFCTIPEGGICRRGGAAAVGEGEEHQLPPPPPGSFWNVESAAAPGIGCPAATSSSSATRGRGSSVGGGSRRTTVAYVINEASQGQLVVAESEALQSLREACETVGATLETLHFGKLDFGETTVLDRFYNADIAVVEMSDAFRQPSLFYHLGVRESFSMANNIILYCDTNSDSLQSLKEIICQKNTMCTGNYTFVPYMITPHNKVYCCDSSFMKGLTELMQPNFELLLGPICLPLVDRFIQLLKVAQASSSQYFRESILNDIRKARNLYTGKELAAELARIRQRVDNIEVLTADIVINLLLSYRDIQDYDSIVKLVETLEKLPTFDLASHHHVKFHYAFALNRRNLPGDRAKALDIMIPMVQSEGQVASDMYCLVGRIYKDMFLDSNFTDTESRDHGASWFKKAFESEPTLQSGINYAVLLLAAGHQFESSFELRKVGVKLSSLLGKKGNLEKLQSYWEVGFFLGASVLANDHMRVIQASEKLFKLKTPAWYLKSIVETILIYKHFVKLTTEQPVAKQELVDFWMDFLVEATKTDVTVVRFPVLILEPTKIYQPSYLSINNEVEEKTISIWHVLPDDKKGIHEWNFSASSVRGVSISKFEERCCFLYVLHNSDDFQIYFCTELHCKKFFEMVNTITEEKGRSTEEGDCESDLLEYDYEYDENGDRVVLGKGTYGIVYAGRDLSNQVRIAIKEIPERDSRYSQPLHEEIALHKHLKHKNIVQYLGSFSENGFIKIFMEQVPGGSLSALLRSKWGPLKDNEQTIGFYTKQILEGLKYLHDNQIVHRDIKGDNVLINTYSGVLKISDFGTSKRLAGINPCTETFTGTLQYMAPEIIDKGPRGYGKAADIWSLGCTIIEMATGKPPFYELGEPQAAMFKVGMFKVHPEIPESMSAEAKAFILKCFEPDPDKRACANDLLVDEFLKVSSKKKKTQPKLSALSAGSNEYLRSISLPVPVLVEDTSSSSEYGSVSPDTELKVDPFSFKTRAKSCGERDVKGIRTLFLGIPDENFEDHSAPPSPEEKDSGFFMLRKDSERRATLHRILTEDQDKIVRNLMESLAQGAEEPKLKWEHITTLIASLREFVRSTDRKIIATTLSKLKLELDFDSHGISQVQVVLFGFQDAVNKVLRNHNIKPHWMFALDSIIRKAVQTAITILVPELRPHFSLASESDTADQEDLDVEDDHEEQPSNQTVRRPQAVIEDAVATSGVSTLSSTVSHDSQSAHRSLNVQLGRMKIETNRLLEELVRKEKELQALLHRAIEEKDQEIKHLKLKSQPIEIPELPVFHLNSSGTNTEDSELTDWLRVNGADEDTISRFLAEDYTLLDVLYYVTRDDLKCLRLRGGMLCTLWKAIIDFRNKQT
For assay [5], the target named is T2, Dual specificity mitogen-activated protein kinase kinase 5 (Homo sapiens) (UniProt Q13163).
T2 sequence (whole entry): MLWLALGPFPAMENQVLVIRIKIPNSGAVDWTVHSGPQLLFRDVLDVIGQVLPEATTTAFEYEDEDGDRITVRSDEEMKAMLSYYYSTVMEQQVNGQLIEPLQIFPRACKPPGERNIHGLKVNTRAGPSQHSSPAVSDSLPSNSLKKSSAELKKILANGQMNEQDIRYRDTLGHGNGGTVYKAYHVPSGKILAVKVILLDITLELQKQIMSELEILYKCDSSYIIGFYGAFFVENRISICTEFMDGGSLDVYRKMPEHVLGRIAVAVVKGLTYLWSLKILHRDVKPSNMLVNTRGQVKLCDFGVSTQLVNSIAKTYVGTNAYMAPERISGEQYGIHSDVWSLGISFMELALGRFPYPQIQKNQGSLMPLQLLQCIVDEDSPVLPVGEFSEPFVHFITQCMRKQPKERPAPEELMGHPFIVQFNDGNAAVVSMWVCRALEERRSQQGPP
Description: Inhibition of MAP2K5 in human SKCO1 cells at 1 uM after 4 hrs using biotin labeled DVKPSNMLVNTR probe by mass-spectrometric analysis relative to control. The format is cell-based.

For assay [6], the target named is Tyrosine-protein kinase FRK (Homo sapiens) (UniProt P42685). In words: Inhibition of FRK in human SKCO1 cells at 1 uM after 4 hrs using biotin labeled HEIKLPVK probe by mass-spectrometric analysis relative to control. The format is cell-based.
Chain of Tyrosine-protein kinase FRK (Homo sapiens) (P42685 whole entry): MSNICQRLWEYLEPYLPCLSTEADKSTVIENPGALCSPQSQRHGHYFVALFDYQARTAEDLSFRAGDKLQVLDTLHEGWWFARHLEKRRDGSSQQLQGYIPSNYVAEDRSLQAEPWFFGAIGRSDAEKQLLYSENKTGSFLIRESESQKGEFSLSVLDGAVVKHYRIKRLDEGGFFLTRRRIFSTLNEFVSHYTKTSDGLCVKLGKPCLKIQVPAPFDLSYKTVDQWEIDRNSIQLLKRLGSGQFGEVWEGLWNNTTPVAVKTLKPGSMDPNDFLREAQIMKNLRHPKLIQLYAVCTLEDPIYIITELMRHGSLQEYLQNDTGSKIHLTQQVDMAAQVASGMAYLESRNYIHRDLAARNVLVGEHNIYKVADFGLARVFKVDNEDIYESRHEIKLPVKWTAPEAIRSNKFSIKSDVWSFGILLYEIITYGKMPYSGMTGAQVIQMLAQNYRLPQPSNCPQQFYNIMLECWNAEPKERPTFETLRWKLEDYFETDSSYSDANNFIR
Assay [7] deals with ASPC1. In words: Antiproliferative activity against human AsPC1 cells harboring KRAS G12D mutant after 72 hrs by CellTiter-Glo assay. The format is functional, cell-based. Particulars: ASPC1, 72 h.
For assay [8], the target named is Cyclin-dependent kinase 5 (Homo sapiens) (UniProt Q00535). In words: Inhibition of CDK5 in human SKCO1 cells at 1 uM after 4 hrs using biotin labeled DLKPQNLLINR probe by mass-spectrometric analysis relative to control. Type of assay: cell-based.
Chain of Cyclin-dependent kinase 5 (Homo sapiens) (Q00535 whole entry, looked up): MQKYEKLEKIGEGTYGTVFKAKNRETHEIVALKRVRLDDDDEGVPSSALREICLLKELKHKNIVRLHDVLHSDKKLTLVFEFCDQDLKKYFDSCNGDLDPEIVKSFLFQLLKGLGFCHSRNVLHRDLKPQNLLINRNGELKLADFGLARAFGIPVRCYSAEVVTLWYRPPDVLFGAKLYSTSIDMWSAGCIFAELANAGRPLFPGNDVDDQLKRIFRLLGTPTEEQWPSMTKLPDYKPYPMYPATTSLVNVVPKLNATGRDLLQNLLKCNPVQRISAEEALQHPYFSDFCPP
In assay [9] the test system is SW-620. In words: Antiproliferative activity against human SW620 cells harboring KRAS G12V mutant after 72 hrs by CellTiter-Glo assay. The format is functional, cell-based. The note with it: SW-620, 72 h.
A short description of assay [10]: Antiproliferative activity against human SW156 cells harboring wild type KRAS after 72 hrs by CellTiter-Glo assay. Type of assay: functional, cell-based.
Assay [11] addresses Tyrosine-protein kinase ZAP-70 (Homo sapiens) (UniProt P43403). Description: Inhibition of ZAP70 in human SKCO1 cells at 1 uM after 4 hrs using biotin labeled ISDFGLSKALGADDSYYTAR probe by mass-spectrometric analysis relative to control. Type of assay: cell-based.
The target in assay [12] is Proto-oncogene tyrosine-protein kinase Src (Homo sapiens) (UniProt P12931). In words: Inhibition of SRC in human SKCO1 cells at 1 uM after 4 hrs using biotin labeled QGAKFPIKWTAPEAALYGR probe by mass-spectrometric analysis relative to control. The format is cell-based.
Chain of Proto-oncogene tyrosine-protein kinase Src (Homo sapiens) (P12931 2-536 limits assumed): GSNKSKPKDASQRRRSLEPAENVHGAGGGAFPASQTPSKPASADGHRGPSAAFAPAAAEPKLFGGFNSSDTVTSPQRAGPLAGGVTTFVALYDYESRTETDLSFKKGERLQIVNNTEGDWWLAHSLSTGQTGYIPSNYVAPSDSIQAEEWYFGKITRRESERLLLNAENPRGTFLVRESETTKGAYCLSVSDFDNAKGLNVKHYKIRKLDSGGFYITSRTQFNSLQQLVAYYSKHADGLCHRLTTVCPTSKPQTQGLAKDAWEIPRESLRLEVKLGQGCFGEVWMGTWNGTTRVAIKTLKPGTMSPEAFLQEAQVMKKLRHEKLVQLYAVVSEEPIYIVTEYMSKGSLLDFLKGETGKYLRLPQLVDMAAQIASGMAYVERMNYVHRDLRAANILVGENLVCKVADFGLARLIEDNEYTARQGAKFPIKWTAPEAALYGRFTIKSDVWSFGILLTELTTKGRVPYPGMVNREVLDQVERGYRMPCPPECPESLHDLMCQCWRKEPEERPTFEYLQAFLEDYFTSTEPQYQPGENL
Assay [13] concerns the target T3, Dual specificity mitogen-activated protein kinase kinase 3 (Homo sapiens) (UniProt P46734).
T3 sequence (whole entry): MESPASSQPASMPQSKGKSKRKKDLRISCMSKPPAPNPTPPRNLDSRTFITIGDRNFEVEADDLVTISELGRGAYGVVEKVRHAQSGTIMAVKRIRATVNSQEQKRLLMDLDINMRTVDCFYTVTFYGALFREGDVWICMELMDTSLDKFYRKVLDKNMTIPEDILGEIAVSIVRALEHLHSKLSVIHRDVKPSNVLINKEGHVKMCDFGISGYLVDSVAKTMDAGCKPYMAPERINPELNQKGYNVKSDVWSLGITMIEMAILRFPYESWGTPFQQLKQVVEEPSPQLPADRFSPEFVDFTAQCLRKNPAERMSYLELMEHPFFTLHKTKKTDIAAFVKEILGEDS
Description: Inhibition of MAP2K3 in human SKCO1 cells at 1 uM after 4 hrs using biotin labeled DVKPSNVLINK probe by mass-spectrometric analysis relative to control. Type of assay: cell-based.

In assay [14] the target is Dual specificity mitogen-activated protein kinase kinase 2 (Homo sapiens) (UniProt P36507). In words: Inhibition of MAP2K2 in human SKCO1 cells at 1 uM after 4 hrs using biotin labeled DVKPSNILVNSR probe by mass-spectrometric analysis relative to control. The format is cell-based. An outline of the steps:
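Live SK-CO-1 cells treated 4 h at 1 μM (DMSO control); cells lysed and lysates labeled with lysine-reactive ATP/ADP-biotin probe (KiNativ); probe-labeled kinase peptides quantified by mass spectrometry; inhibition expressed as percent reduction in probe-dependent recovery versus DMSO-treated cells.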

Chain of Tyrosine-protein kinase ZAP-70 (Homo sapiens) (P43403 whole entry): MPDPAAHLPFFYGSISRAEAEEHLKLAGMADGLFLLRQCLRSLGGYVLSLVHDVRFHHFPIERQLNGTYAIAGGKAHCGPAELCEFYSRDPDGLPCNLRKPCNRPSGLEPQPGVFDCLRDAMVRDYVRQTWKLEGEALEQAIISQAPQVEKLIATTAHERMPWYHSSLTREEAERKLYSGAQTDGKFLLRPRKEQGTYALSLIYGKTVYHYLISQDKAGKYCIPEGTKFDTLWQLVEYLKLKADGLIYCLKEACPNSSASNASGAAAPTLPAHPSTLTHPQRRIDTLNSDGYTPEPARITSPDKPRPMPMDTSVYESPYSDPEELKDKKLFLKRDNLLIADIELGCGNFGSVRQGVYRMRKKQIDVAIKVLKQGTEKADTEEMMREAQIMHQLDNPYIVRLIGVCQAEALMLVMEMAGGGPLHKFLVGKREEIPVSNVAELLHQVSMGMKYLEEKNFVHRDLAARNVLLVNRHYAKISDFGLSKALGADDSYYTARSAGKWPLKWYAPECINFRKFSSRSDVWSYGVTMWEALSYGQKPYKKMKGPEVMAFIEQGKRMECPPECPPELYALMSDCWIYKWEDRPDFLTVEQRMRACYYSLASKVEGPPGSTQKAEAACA
Chain of Dual specificity mitogen-activated protein kinase kinase 2 (Homo sapiens) (P36507 whole entry): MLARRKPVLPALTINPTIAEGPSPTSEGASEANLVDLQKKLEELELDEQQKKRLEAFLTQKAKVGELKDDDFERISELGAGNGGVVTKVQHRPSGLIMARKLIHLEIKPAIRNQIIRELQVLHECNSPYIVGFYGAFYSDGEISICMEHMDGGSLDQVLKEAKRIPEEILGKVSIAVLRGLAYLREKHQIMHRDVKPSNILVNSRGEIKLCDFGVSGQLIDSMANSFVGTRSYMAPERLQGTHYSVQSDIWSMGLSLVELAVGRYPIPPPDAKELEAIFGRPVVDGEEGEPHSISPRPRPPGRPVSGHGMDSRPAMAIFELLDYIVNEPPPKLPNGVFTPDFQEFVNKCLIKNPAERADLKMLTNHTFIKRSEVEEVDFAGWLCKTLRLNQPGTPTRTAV

For `C=CC(=O)Nc1ccccc1Nc1nc(Nc2ccc(N3CCN(C)CC3)cc2)ncc1Cl`, the result in [1] was Active. The compound further yielded an IC50 in assay [2] of 50 nM. The inhibition in assay [3] is -8%; in assay [4], 25.5%; in assay [5], 38.1%; in assay [6], 39.2%.
Take `COc1cc(O)c2c(c1)/C=C/C[C@H](O)[C@H](O)C(=O)/C=C\C[C@H](C)OC2=O`: the concentration for half-maximal inhibition (IC50) in assay [7] came to 6020 nM; in assay [1] (NCI-H23, 72 h), 1000 nM; in assay [9] it was 2540 nM; in [10], 2020 nM. Besides, the inhibition in assay [8] was 2.1%; in assay [11], 63.6%; in [12], 8.5%; in assay [13] it was 33.5%; in [5] it was 86.8%; in [6], -9.6%. Besides, the inhibition in assay [14] stood at 95%.
Take `C=CC(=O)Nc1ccccc1Oc1nc(Nc2cnn(CCOC)c2)ncc1Cl`: the IC50 in assay [7] amounted to 1340 nM; in assay [2], 2.4 nM; in assay [9] it was 506 nM; in assay [10], 3020 nM. Moreover, the inhibition in assay [8] is 4.2%; in [3] it was -5.2%; in [11], 34.1%; in [4], 10%; in assay [12] it was -0.9%; in assay [13], 10.9%. Further, in assay [14], the inhibition came out at 7.9%.
